The source made the active and inactive calls. The rule behind the calls is not given here.
Key:
[1] = In vitro inhibition of tissue swelling of Cerebrocortical slices from cat with addition of Triethylammonium Bicarbonate (TEAB) at a compound concentration of 1 X 10E-5 M.; type: functional, Felis catus
In short: (§1)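 Cat cerebral cortex slices (~150 mg, 0.5 mm) incubated aerobically 60 min at 37 °C in K+-rich (27 mM) Hepes-buffered saline-glucose with test compound as Na salt. HCO3- (NaHCO3 or TEAB) added from sidearm at 20 min to 10 mM final; HCO3- flasks gassed with 2.5% CO2/97.5% O2. Swelling by reweighing; Na+/K+ by flame photometry, Cl- by amperometric titration. Units: per g initial fresh weight; means ± SE, Student's t test.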

Felis catus [2] = species on record: Felis catus; assay: Evaluated for Potassium ion content of Cerebrocortical slices in cat with addition of Triethylammonium Bicarbonate (TEAB) at a compound concentration of 1 X 10E-5 M.; type: functional; in short: as §1
Felis catus [3] = species on record: Felis catus; assay: Evaluated for chloride ion content of Cerebrocortical slices in cat with addition of Triethylammonium Bicarbonate (TEAB) at a compound concentration of 1 X 10E-5 M.; type: functional; in short: as §1
Felis catus [4] = species on record: Felis catus; assay: In vitro inhibition of HCO3- stimulated swelling in cat cerebrocortical tissue slice; type: functional; details: read-out: I 50; in short: as §1
Rattus norvegicus [5] = species on record: Rattus norvegicus; assay: Relative salidiuretic efficacy was scored in Rat; marked; type: functional, organism-based; details: Urine
Felis catus [6] = species on record: Felis catus; assay: Evaluated for Sodium ion content of Cerebrocortical slices in cat with addition of Sodium Bicarbonate (NaHCO3) at a compound concentration of 1 X 10E-5 M..; type: functional; in short: as §1
[7] = Distribution coefficient (D %) between octanol and buffer of pH 7.4; type: physicochemical; details: octanol/water
[8] = Evaluated for Sodium ion content of Cerebrocortical slices in cat with addition of Triethylammonium Bicarbonate (TEAB) at a compound concentration of 1 X 10E-5 M.; type: functional, Felis catus; in short: as §1
[9] = Evaluated for chloride ion content of Cerebrocortical slices in cat with addition of Sodium Bicarbonate (NaHCO3) at a compound concentration of 1 X 10E-5 M..; type: functional, Felis catus; in short: as §1
Felis catus [10] = species on record: Felis catus; assay: Evaluated for Potassium ion content of Cerebrocortical slices in cat with addition of Sodium Bicarbonate (NaHCO3) at a compound concentration of 1 X 10E-7 M..; type: functional; in short: as §1
[11] = Dissociation constant (pKa) (determined in 30% EtOH); type: physicochemical
[12] = Evaluated for Potassium ion content of Cerebrocortical slices in cat with addition of Sodium Bicarbonate (NaHCO3) at a compound concentration of 1 X 10E-5 M; type: functional, Felis catus; in short: as §1
Pan troglodytes [13] = species on record: Pan troglodytes; assay: Relative salidiuretic efficacy was scored in chimpanzee; marked; type: functional, organism-based; details: Urine
Canis familiaris [14] = species on record: Canis familiaris; assay: Relative salidiuretic efficacy was scored in dog; moderate; type: functional, organism-based; details: Canis lupus familiaris; Urine
Felis catus [15] = species on record: Felis catus; assay: In vitro inhibition of tissue swelling of Cerebrocortical slices from cat with addition of Sodium Bicarbonate (NaHCO3) at a compound concentration of 1 X 10E-7 M; type: functional; in short: as §1
Felis catus [16] = species on record: Felis catus; assay: In vitro inhibition of tissue swelling of Cerebrocortical slices from cat with addition of Sodium Bicarbonate (NaHCO3) at a compound concentration of 1 X 10E-5 M..; type: functional; in short: as §1
Felis catus [17] = species on record: Felis catus; assay: In vitro inhibition of tissue swelling of Cerebrocortical slices from cat with addition of Sodium Bicarbonate (NaHCO3) and at a compound concentration of 1 X 10E-5 M; type: functional; in short: as §1
[18] = Compound at a concentration of 1 X 10E-5 M along with addition of Sodium Bicarbonate (NaHCO3) was tested for percent bicarbonate stimulated swelling of Cerebrocortical slices in cat (in vitro); type: functional, Felis catus; in short: as §1
Pan troglodytes [19] = species on record: Pan troglodytes; assay: Relative salidiuretic efficacy was scored in chimpanzee; moderate; type: functional, organism-based; details: Urine
[20] = Evaluated for Potassium ion content of Cerebrocortical slices in cat with addition of Triethylammonium Bicarbonate (TEAB) and at a compound concentration of 1 X 10E-5 M.; type: functional, Felis catus; in short: as §1
Canis familiaris [21] = species on record: Canis familiaris; assay: Relative salidiuretic efficacy was scored in dog; weak; type: functional, organism-based; details: Canis lupus familiaris; Urine
Felis catus [22] = species on record: Felis catus; assay: In vitro inhibition of tissue swelling of Cerebrocortical slices from cat with addition of Triethylammonium Bicarbonate (TEAB) and at a compound concentration of 1 X 10E-5 M.; type: functional; in short: as §1
Felis catus [23] = species on record: Felis catus; assay: In vitro inhibition of HCO3- stimulated swelling in cat cerebrocortical tissue slice; No inhibition occurred; type: functional; details: read-out: I 50; in short: as §1
Rattus norvegicus [24] = species on record: Rattus norvegicus; assay: Relative salidiuretic efficacy was scored in Rat; moderate; type: functional, organism-based; details: Urine
Felis catus [25] = species on record: Felis catus; assay: Evaluated for chloride ion content of Cerebrocortical slices in cat with addition of Sodium Bicarbonate (NaHCO3) and at a compound concentration of 1 X 10E-5 M; type: functional; in short: as §1
[26] = Evaluated for Potassium ion content of Cerebrocortical slices in cat with addition of Sodium Bicarbonate (NaHCO3) and at a compound concentration of 1 X 10E-5 M; type: functional, Felis catus; in short: as §1
Canis familiaris [27] = species on record: Canis familiaris; assay: Relative salidiuretic efficacy was scored in dog; Marginal; type: functional, organism-based; details: Canis lupus familiaris; Urine
Rattus norvegicus [28] = species on record: Rattus norvegicus; assay: Relative salidiuretic efficacy was scored in Rat; Marginal; type: functional, organism-based; details: Urine
Felis catus [29] = assay: Mortality of animals recorded as the number of animals dead out of the total animals (16) taken for the study at dose 5 mg/kg; type: functional
In short: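 Adult conditioned cats (2.5–4 kg) under iv methohexital (13.25 mg/kg, plus 2.75 mg/kg if needed) received machine-induced acceleration/deceleration head injury. Forty min later they were paralysed with gallamine and ventilated with 6% O2/94% N2 for 60 min (arterial pO2 23 ± 1 torr). Drug was given iv 20 min post-injury, before hypoxemia. Mortality was scored as dead/total, chi-square tested.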

Pan troglodytes [30] = species on record: Pan troglodytes; assay: Relative salidiuretic efficacy was scored in chimpanzee; Marginal; type: functional, organism-based; details: Urine

For `C[C@]1(C2CCCC2)Cc2cc(OCC(=O)O)c(Cl)c(Cl)c2C1=O`, which Tissue swelling [1] is on record?
The Tissue swelling was 156 µM/g.

And the Activity (Felis catus [2])?
Its Activity is 95.9 µM/g.

And the Activity (Felis catus [3])?
The Activity was 84.1 µM/g.

What about the IC50 (Felis catus [4]) of the same molecule?
Its IC50 is 100 nM.

What about the Relative salidiuretic activity (Rattus norvegicus [5]) of the same molecule?
Its Relative salidiuretic activity is “marked”.

What about the Activity (Felis catus [6]) of the same molecule?
The Activity was 101.8 µM/g.

And the Distribution [7]?
The Distribution was 90%.

And the Activity [8]?
The Activity was 100.9 µM/g.

And the Activity [9]?
The Activity was 89 µM/g.

What about the Activity (Felis catus [10]) of the same molecule?
The Activity was 98.4 µM/g.

What about the pKa [11] of the same molecule?
The pKa was 3.9.

And the Activity [12]?
The Activity was 92.4 µM/g.

And the Relative salidiuretic activity (Pan troglodytes [13])?
The Relative salidiuretic activity was “marked”.

What about the Relative salidiuretic activity (Canis familiaris [14]) of the same molecule?
Its Relative salidiuretic activity is “marked”.

What about the Tissue swelling (Felis catus [15]) of the same molecule?
The Tissue swelling was 232 µL/g.

And the Tissue swelling (Felis catus [16])?
Its Tissue swelling is 157 µL/g.

Which Tissue swelling (Felis catus [17]) does the source give for `C[C@@]1(C2CCCC2)Cc2cc(OCC(=O)O)c(Cl)c(Cl)c2C1=O` here?
Its Tissue swelling is 266 µL/g.

What about the Activity [18] of the same molecule?
The Activity was 100.

And the Relative salidiuretic activity (Pan troglodytes [19])?
Its Relative salidiuretic activity is “marked”.

And the Activity [20]?
Its Activity is 93.6 µM/g.

And the Relative salidiuretic activity (Canis familiaris [21])?
The Relative salidiuretic activity was “marked”.

What about the Distribution [7] of the same molecule?
Its Distribution is 90%.

And the Activity (Felis catus [22])?
Its Activity is 279 µM/g.

What about the IC50 (Felis catus [23]) of the same molecule?
The IC50 was > 10000 nM.

What about the pKa [11] of the same molecule?
The pKa was 3.9.

And the Relative salidiuretic activity (Rattus norvegicus [24])?
Its Relative salidiuretic activity is “marked”.

And the Activity (Felis catus [25])?
Its Activity is 104.6 µM/g.

What about the Activity [26] of the same molecule?
The Activity was 96.4 µM/g.

Which results are given for `CC1(C2CCCC2)Cc2cc(OCCCC(=O)O)c(Cl)c(Cl)c2C1=O` (racemic)?
IC50 (Felis catus [4]): 20 nM; Distribution [7]: 99%; pKa [11]: 5.7; Relative salidiuretic activity (Canis familiaris [27]): inactive; Relative salidiuretic activity (Rattus norvegicus [28]): inactive; Mortality (Felis catus [29]): 4; Relative salidiuretic activity (Pan troglodytes [30]): inactive
